From ChEMBL document CHEMBL5149989, “Interplay among Conformation, Intramolecular Hydrogen Bonds, and Chameleonicity in the Membrane Permeability and Cyclophilin A Binding of Macrocyclic Peptide Cyclosporin O Derivatives” (J Med Chem, 2021) come the findings set out here.

SMILES strings stand for the structures. Non-standard residues stand in square brackets, D forms with d. Residues, ends and D or L forms follow the SMILES beside them. NMeL = CN[C@@H](CC(C)C)C(=O)O; NMeV = CN[C@H](C(=O)O)C(C)C; Nva = CCC[C@H](N)C(=O)O; Sar = CNCC(=O)O

Broadly, the Ki is a dissociation constant, usually derived from enzyme kinetics or from competition with a known ligand. The Tmax is the time at which the peak concentration occurs. One may read the AUC as concentration integrated over time. A low value points to low exposure. By Cmax is commonly meant the highest concentration seen after dosing. What is called CL/F is the apparent clearance, not corrected for the fraction that reaches the circulation. Usually half-life stands for the time needed for the level to fall by half in the phase considered. Read a low half-life as fast loss.

Data set [1] can be described thus: Permeability in PBS buffer measured after 18 hrs by PAMPA based LC-MS analysis. In kind it is ADME. The settings on record: read-out: permeability.
Data set [2] can be described thus: Effective permeability in PBS buffer assessed as mass retention measured after 18 hrs by PAMPA based LC-MS analysis. The format is ADME.
The nature of data set [3]: Permeability across apical to basal side in human Caco-2 cells measured at 0.5 to 2 hrs by LC-MS analysis. The settings on record: time 0.5-2 hrs; for Papp A→B: read-out: permeability. In kind it is ADME, cell-based. For orientation: Caco-2 cells form a polarised layer with tight junctions and transporters.
Data set [4] can be described thus: Permeability across apical to basal side in human Caco-2 cells assessed as drug recovery measured at 0.5 to 2 hrs by LC-MS analysis relative to control. The format is ADME, cell-based. The settings on record: time 0.5-2 hrs, read-out: Drug recovery.
The nature of data set [5]: Permeability across basal to apical side in human Caco-2 cells measured at 0.5 to 2 hrs by LC-MS analysis. The format is ADME, cell-based. The settings on record: time 0.5-2 hrs, read-out: permeability.
A short description of data set [6]: Permeability across basal to apical side in human Caco-2 cells assessed as drug recovery measured at 0.5 to 2 hrs by LC-MS analysis relative to control. In kind it is ADME, cell-based. The settings on record: time 0.5-2 hrs, read-out: Drug recovery.
Data set [7] is described as follows: Permeability across apical to basal side in human Caco-2 cells preincubated with verapamil for 30 mins followed by compound addition measured at 0.5 to 2 hrs by LC-MS analysis. In kind it is ADME, cell-based. The settings on record: Caco-2, with verapamil (concentration not stated), time 0.5-2 hrs, read-out: permeability.
The nature of data set [8]: Permeability across apical to basal side in human Caco-2 cells assessed as drug recovery preincubated with verapamil for 30 mins followed by compound addition measured at 0.5 to 2 hrs by LC-MS analysis relative to control. The settings on record: for recovery: Caco-2, with verapamil (concentration not stated), time 1-2.5 hrs, read-out: Drug recovery. The format is ADME, cell-based.

Data set [9] addresses Peptidyl-prolyl cis-trans isomerase A (Homo sapiens, UniProt P62937). Nature of the data set: Binding affinity to CypA (unknown origin) assessed as inhibition constant by isomer specific proteolysis assay.
A short description of data set [10]: Tmax in ICR mouse at 20 mg/kg, po measured after 0.25 to 24 hrs by LC-MS/MS analysis. The format is ADME, organism-based. The conditions noted are these: in vivo, time 0.25-24 hrs.
The nature of data set [11]: AUCinfinity in ICR mouse at 20 mg/kg, po measured after 0.25 to 24 hrs by LC-MS/MS analysis. The format is ADME, organism-based. The arrangement: dose 20 mg/kg, time upper 24 hrs, time lower 0.25 hrs, route po. The settings on record: in vivo.
Data set [12] in a line: Cmax in ICR mouse at 20 mg/kg, po measured after 0.25 to 24 hrs by LC-MS/MS analysis. The settings on record: in vivo. In kind it is ADME, organism-based. The arrangement: time upper 24 hrs, time lower 0.25 hrs, dose 20 mg/kg, route po.
Data set [13] is described as follows: Clearance in ICR mouse at 20 mg/kg, po measured after 0.25 to 24 hrs by LC-MS/MS analysis. In kind it is ADME, organism-based. The settings on record: in vivo, time 0.25-24 hrs. The procedure, abridged: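 Male ICR mice (9 weeks, 33−37 g) given 20 mg/kg (10 mL/kg) by oral gavage. Plasma obtained by centrifugation at 4 °C, protein-precipitated with 4 volumes acetonitrile, and analysed by LC-MS/MS.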

Data set [14] is described as follows: Apparent volume of distribution in ICR mouse at 20 mg/kg, po measured after 0.25 to 24 hrs by LC-MS/MS analysis. The format is ADME, organism-based. The settings on record: in vivo, time 0.25-24 hrs.
Data set [15] can be described thus: Half life in ICR mouse at 20 mg/kg, po measured after 0.25 to 24 hrs by LC-MS/MS analysis. In kind it is ADME, organism-based. The settings on record: in vivo, time 0.25-24 hrs.
A short description of data set [16]: Oral bioavailability in ICR mouse at 20 mg/kg measured after 0.25 to 24 hrs by LC-MS/MS analysis. The format is ADME, organism-based. The settings on record: in vivo, time 0.25-24 hrs. Put shortly: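 Male ICR mice received 5 mg/kg iv via tail vein or 20 mg/kg po by gavage. Plasma was sampled serially up to 24 h via the saphenous vein, acetonitrile-precipitated and quantified by LC-MS/MS. F was derived from the po and iv AUC∞ values.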

The nature of data set [17]: Ratio of drug level in brain to plasma in ICR mouse plasma at 1 uM preincubated for 10 mins followed by compound addition measured after 60 mins by LC-MS/MS analysis. The format is ADME, cell-free. The conditions noted are these: read-out: BPR.
The nature of data set [18]: Potency index, ratio of cyclosporin A BPR to test compound BPR for drug level in ICR mouse at 1 uM. The format is ADME. The conditions noted are these: in vivo.
Data set [19] is described as follows: Half life in ICR mouse at 5 mg/kg, iv measured after 0.08 to 24 hrs by LC-MS/MS analysis. The conditions noted are these: in vivo.
A short description of data set [20]: AUCinfinity in ICR mouse at 5 mg/kg, iv measured after 0.08 to 24 hrs by LC-MS/MS analysis. The conditions noted are these: in vivo.
Data set [21] can be described thus: Volume of distribution at steady state in ICR mouse at 5 mg/kg, iv measured after 0.08 to 24 hrs by LC-MS/MS analysis. The conditions noted are these: in vivo, read-out: Vdss.

Sequence of Peptidyl-prolyl cis-trans isomerase A (P62937 whole entry): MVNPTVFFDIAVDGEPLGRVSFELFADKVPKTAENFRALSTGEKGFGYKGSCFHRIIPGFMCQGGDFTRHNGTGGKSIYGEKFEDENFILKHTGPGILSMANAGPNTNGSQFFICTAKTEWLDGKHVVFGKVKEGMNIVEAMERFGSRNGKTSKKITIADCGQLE

Regarding `CCC[C@@H]1NC(=O)[C@H](CC(C)C)N(C)C(=O)[C@H](CC(C)C)N(C)C(=O)[C@H](CC(C)C)N(C)C(=O)[C@H](CC(C)C)N(C)C(=O)[C@@H](C)NC(=O)[C@H](C)NC(=O)[C@H](CC(C)C)N(C)C(=O)[C@H](C(C)C)NC(=O)[C@H](CC(C)C)N(C)C(=O)CN(C)C1=O`, the Papp at 18 h in data set [1] was 0.06 ×10⁻⁶ cm/s. In addition, the Activity in [2] is recorded as 74%. For the same compound, the values for the Papp A→B in [3] and in [7] were 0.07 ×10⁻⁶ cm/s and 0.34 ×10⁻⁶ cm/s, respectively. Also, the recovery in data set [4] is 66%; in [6], 65%; in [8], 107%. Further, the Papp B→A in data set [5] worked out at 0.61 ×10⁻⁶ cm/s. In addition, in data set [9], the inhibitory constant (Ki) is more than 20 µM.

Consider `CCC[C@@H]1NC(=O)[C@H](CC(C)C)N(C)C(=O)[C@H](C(C)C)N(C)C(=O)[C@H](CC(C)C)N(C)C(=O)[C@H](CC(C)C)N(C)C(=O)[C@@H](C)NC(=O)[C@H](CCC(N)=O)NC(=O)[C@H](CC(C)C)N(C)C(=O)[C@H](C(C)C)NC(=O)[C@H](CC(C)C)N(C)C(=O)CN(C)C1=O`, for which, in data set [1], the Papp at 18 h is less than 0.004 ×10⁻⁶ cm/s. Also, the Activity in [2] is given as 60%. Further, the Papp A→B was 0.05 ×10⁻⁶ cm/s in data set [3] and 0.07 ×10⁻⁶ cm/s in [7]. The recovery in data set [4] came out at 76%; in [6], 88%; in data set [8], 112%. Besides, in data set [5], the Papp B→A was determined as 5.17 ×10⁻⁶ cm/s. Besides, in data set [9], the inhibition constant (Ki) was found to be 3 µM.

`CCC[C@@H]1NC(=O)[C@H](CC(C)C)N(C)C(=O)[C@H](C(C)C)N(C)C(=O)[C@H](CC(C)C)N(C)C(=O)[C@H](CC(C)C)N(C)C(=O)[C@@H](C)NC(=O)[C@H](C)NC(=O)[C@H](CC(C)C)N(C)C(=O)[C@H](C(C)C)NC(=O)[C@H](CC(C)C)N(C)C(=O)CN(C)C1=O` (cyclo(A[dA][NMeL][NMeL][NMeV][NMeL][Nva][Sar][NMeL]V[NMeL])): in data set [1], the Papp at 18 h turned out to be 0.29 ×10⁻⁶ cm/s. In addition, in data set [2], the Activity worked out at 84%. In [3], the permeability is recorded as 0.29 10^-6 cm/s. For the same compound, the recovery in data set [4] and in data set [6] was 82% throughout. Besides, the Papp B→A in data set [5] was found to be 2.88 ×10⁻⁶ cm/s. Moreover, in [7], the Papp A→B was determined as 0.69 ×10⁻⁶ cm/s. The Drug recovery in data set [8] (caco-2, time 1-2.5 hrs) is on record as 123%. Further, the Tmax in data set [10] came out at 0.8 h. The values for the AUC in [11] and in [20] were 4080 ng·h/mL and 8500 ng·h/mL, respectively. Further, the concentration in [12] peaked (Cmax) at 1600 ng/mL. In data set [13], the CL/F stood at 82 mL/min/kg. Moreover, in data set [14], the Vz stood at 22.2 L/kg. In addition, the figures for the half-life in [15] and in data set [19] were 3.1 h and 4.8 h, respectively. The compound further displayed a F in [16] of 12%. Besides, the Kp at 1 h, 1 µM in [17] came out at 0.62. In addition, the Ratio in [18] turned out to be 5. Besides, the Ki in data set [9] is 2.3 µM. The Vd in data set [21] came out at 4 L/kg.

For `CCC[C@@H]1NC(=O)[C@H](CC(C)C)N(C)C(=O)[C@H](CC(C)C)N(C)C(=O)[C@H](CC(C)C)N(C)C(=O)[C@H](CC(C)C)N(C)C(=O)[C@@H](C)NC(=O)[C@H](CCC(N)=O)NC(=O)[C@H](CC(C)C)N(C)C(=O)[C@H](C(C)C)NC(=O)[C@H](CC(C)C)N(C)C(=O)CN(C)C1=O` (cyclo([NMeL][NMeL][NMeL][NMeL][Nva][Sar][NMeL]V[NMeL]Q[dA])), the Papp at 18 h in data set [1] is less than 0.009 ×10⁻⁶ cm/s. Also, the Activity in [2] was determined as 75%. Besides, the Papp A→B stood at 0.12 ×10⁻⁶ cm/s in data set [3] and 0.18 ×10⁻⁶ cm/s in data set [7]. The recovery in data set [4] came to 89%; in [6] it was 87%; in [8], 110%. The Papp B→A in data set [5] is 8.6 ×10⁻⁶ cm/s. The Ki in [9] is more than 20 µM.

With `CC(C)NCC(O)COc1ccc(CC(N)=O)cc1` (configuration not stated) [ATENOLOL], the recovery in data set [4] is 88%; in data set [6] it was 85%; in [8] it was 78%.

Turning to `CC(C)NCC(O)COc1cccc2ccccc12` (configuration not stated) [PROPRANOLOL], the Papp A→B in data set [3] amounted to 20 ×10⁻⁶ cm/s.
